The target of assay [1] is T1, Serine/threonine-protein kinase NLK (Homo sapiens) (UniProt Q9UBE8).
T1 sequence (whole entry): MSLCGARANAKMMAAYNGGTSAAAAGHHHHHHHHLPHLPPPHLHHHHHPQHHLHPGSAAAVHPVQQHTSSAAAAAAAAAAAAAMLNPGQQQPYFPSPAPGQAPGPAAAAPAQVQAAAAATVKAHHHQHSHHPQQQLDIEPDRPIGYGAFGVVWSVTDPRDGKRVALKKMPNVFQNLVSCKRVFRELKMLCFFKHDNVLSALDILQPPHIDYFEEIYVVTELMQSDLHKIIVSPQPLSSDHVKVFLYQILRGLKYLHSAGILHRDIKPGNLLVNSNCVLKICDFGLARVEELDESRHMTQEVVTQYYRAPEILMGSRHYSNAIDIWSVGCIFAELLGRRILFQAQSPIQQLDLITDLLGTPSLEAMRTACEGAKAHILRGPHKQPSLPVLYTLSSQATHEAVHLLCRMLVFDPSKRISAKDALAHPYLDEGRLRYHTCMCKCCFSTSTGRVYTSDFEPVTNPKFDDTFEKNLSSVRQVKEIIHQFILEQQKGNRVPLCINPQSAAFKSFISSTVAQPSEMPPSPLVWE
The assay is described as follows: Inhibition of human recombinant NLK at 40 nM related to control ULK1.

Assay [2] deals with Serine/threonine-protein kinase 24 (Homo sapiens) (UniProt Q9Y6E0). The assay is described as follows: Inhibition of human recombinant MST3 at 40 nM related to control ULK1.
In assay [3] the target is T2, NUAK family SNF1-like kinase 1 (Homo sapiens) (UniProt O60285).
T2 sequence (whole entry): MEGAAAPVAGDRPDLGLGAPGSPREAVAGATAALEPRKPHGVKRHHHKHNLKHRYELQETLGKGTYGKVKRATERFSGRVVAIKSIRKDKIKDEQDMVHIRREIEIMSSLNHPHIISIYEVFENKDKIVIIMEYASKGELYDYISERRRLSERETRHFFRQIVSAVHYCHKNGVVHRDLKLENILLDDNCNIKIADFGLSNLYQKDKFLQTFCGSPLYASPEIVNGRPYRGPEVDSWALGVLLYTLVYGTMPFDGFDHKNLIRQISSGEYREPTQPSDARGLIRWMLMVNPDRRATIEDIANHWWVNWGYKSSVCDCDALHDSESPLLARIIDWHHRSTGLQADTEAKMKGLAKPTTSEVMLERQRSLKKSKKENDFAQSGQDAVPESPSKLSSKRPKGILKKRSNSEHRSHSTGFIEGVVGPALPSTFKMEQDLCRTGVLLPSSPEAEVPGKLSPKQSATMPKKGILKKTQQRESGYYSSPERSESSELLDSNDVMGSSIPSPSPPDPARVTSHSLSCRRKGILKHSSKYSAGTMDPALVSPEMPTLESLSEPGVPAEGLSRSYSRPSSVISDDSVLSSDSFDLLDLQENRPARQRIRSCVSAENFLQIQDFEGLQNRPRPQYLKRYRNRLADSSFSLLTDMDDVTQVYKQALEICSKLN
The assay is described as follows: Inhibition of human recombinant NuaK1 at 40 nM related to control ULK1.

Assay [4] has as its target Transcription initiation factor TFIID subunit 1-like (Homo sapiens) (UniProt Q8IZX4). Nature of the assay: Inhibition of human recombinant TAF1L at 40 nM in presence of ATP by radiometric assay relative to control.
For assay [5], the target named is 3-phosphoinositide-dependent protein kinase 1 (Homo sapiens) (UniProt O15530). The assay is described as follows: Inhibition of human recombinant PDK1 at 500 nM in presence of ATP by radiometric assay relative to control.
The target of assay [6] is LIM domain kinase 1 (Homo sapiens) (UniProt P53667). The assay is described as follows: Inhibition of human recombinant LIMK1 at 500 nM in presence of ATP by radiometric assay relative to control.
Sequence of LIM domain kinase 1 (Homo sapiens) (P53667 whole entry, looked up, the tested form may be a part): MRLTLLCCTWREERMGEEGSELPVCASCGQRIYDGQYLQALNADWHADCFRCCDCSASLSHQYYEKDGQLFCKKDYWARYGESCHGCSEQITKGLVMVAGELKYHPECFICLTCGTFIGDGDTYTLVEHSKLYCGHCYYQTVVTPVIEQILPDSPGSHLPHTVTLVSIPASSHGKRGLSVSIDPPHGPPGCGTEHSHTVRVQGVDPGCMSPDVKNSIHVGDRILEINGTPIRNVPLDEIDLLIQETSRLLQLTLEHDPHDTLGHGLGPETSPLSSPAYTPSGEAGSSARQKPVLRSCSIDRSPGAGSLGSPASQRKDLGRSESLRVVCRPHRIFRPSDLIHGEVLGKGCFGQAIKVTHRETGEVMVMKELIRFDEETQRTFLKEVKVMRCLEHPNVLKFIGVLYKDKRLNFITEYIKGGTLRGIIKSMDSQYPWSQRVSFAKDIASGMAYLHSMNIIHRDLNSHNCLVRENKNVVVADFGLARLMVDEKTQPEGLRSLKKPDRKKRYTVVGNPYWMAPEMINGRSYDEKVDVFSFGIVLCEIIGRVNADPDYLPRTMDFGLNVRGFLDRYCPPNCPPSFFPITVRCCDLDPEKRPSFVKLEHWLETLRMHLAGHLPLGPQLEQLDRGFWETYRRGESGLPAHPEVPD
Assay [7] deals with Hepatocyte growth factor receptor (Homo sapiens) (UniProt P08581). The assay is described as follows: Inhibition of human recombinant MET at 500 nM related to control ULK1.
Sequence of Hepatocyte growth factor receptor (Homo sapiens) (P08581 whole entry, looked up): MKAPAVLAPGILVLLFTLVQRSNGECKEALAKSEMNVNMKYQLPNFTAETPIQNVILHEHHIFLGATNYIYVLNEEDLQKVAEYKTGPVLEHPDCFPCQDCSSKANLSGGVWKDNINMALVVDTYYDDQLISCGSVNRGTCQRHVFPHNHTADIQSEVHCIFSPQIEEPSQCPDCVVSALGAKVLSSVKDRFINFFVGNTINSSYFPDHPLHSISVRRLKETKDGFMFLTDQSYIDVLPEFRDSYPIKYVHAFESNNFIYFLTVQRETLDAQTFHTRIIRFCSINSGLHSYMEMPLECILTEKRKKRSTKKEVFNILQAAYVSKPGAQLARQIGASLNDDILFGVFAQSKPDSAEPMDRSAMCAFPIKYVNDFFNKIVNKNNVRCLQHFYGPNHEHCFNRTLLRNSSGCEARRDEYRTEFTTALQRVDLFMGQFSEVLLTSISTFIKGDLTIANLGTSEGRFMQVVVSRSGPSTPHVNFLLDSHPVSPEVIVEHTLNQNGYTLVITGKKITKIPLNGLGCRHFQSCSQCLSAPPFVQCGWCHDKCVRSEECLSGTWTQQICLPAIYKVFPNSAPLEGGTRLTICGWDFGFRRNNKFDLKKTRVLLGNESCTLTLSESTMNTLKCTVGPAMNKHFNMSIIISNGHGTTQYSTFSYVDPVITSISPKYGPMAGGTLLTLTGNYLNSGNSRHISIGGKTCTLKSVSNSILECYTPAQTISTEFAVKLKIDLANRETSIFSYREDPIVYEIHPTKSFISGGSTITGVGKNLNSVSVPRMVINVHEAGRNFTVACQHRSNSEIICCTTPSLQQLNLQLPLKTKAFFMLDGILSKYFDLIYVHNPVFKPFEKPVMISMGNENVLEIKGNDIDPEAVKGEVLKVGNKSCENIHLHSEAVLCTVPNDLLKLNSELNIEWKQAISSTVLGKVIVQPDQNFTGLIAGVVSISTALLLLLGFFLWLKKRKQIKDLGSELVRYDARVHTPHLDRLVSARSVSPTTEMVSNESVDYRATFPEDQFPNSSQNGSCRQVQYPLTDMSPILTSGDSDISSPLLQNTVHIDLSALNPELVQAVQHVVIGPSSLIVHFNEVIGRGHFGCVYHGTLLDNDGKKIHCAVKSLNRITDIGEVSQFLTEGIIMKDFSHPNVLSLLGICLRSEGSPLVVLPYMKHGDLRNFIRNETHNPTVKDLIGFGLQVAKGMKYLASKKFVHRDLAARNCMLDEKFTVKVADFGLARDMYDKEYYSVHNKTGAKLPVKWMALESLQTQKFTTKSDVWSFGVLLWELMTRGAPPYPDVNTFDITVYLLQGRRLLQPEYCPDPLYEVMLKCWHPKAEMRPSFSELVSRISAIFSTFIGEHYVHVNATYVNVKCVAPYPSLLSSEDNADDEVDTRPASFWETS
The target in assay [8] is Protein-tyrosine kinase 2-beta (Homo sapiens) (UniProt Q14289). The assay is described as follows: Inhibition of human recombinant PYK2 at 500 nM in presence of ATP by radiometric assay relative to control.
For assay [9], the target named is Tyrosine-protein kinase Lck (Homo sapiens) (UniProt P06239). Nature of the assay: Inhibition of human recombinant LCK at 15 nM related to control ULK1.
The target in assay [10] is Serine/threonine-protein kinase 32A (Homo sapiens) (UniProt Q8WU08). Nature of the assay: Inhibition of human recombinant YANK1 at 15 nM in presence of ATP by radiometric assay relative to control.
Sequence of Serine/threonine-protein kinase 32A (Homo sapiens) (Q8WU08 whole entry): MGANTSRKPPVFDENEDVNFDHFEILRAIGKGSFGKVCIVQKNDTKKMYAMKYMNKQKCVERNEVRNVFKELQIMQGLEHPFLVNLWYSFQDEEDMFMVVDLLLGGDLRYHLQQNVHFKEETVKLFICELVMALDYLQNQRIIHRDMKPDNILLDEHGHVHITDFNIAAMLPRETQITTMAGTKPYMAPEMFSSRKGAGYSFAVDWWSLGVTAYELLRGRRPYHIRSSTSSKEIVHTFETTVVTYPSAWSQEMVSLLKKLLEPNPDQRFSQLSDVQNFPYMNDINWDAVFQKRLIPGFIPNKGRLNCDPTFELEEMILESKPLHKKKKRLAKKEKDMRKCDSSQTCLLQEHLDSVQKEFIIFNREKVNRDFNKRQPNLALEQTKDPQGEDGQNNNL
Assay [11] deals with Platelet-derived growth factor receptor beta (Homo sapiens) (UniProt P09619). The assay is described as follows: Inhibition of human recombinant PDGFRb at 15 nM related to control ULK1.
Assay [12] has as its target 5'-AMP-activated protein kinase catalytic subunit alpha-1 (Homo sapiens) (UniProt Q13131). The assay is described as follows: Inhibition of human recombinant AMPKa1 at 15 nM related to control ULK1. The method in brief: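 Panel of 327 recombinant human kinases, each assayed in vitro by radiometric activity assay in duplicate at a single inhibitor concentration per compound, chosen with reference to its ULK1 inhibition. Activity remaining was expressed as percent of vehicle control, and percent inhibition was calculated as 100 minus percent activity remaining.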

Assay [13] has as its target Serine/threonine-protein kinase pim-3 (Homo sapiens) (UniProt Q86V86). The assay is described as follows: Inhibition of human recombinant PIM3 at 15 nM in presence of ATP by radiometric assay relative to control.

Sequence of 5'-AMP-activated protein kinase catalytic subunit alpha-1 (Homo sapiens) (Q13131 whole entry, looked up): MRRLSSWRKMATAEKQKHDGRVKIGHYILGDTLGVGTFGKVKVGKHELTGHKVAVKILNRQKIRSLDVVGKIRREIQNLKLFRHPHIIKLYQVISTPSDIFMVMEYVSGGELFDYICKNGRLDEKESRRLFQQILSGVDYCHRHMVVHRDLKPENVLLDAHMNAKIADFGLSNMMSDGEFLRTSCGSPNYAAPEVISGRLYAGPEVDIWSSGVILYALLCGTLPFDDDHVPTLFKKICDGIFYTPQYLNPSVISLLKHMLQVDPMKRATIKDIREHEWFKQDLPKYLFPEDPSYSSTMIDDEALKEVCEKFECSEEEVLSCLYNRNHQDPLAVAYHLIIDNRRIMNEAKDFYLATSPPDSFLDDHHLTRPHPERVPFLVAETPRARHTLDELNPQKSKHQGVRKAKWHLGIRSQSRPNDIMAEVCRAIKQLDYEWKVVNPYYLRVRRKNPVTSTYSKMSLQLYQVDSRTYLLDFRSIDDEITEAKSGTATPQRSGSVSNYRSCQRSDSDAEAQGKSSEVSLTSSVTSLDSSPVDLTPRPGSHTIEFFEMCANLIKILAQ
Sequence of Transcription initiation factor TFIID subunit 1-like (Homo sapiens) (Q8IZX4 whole entry): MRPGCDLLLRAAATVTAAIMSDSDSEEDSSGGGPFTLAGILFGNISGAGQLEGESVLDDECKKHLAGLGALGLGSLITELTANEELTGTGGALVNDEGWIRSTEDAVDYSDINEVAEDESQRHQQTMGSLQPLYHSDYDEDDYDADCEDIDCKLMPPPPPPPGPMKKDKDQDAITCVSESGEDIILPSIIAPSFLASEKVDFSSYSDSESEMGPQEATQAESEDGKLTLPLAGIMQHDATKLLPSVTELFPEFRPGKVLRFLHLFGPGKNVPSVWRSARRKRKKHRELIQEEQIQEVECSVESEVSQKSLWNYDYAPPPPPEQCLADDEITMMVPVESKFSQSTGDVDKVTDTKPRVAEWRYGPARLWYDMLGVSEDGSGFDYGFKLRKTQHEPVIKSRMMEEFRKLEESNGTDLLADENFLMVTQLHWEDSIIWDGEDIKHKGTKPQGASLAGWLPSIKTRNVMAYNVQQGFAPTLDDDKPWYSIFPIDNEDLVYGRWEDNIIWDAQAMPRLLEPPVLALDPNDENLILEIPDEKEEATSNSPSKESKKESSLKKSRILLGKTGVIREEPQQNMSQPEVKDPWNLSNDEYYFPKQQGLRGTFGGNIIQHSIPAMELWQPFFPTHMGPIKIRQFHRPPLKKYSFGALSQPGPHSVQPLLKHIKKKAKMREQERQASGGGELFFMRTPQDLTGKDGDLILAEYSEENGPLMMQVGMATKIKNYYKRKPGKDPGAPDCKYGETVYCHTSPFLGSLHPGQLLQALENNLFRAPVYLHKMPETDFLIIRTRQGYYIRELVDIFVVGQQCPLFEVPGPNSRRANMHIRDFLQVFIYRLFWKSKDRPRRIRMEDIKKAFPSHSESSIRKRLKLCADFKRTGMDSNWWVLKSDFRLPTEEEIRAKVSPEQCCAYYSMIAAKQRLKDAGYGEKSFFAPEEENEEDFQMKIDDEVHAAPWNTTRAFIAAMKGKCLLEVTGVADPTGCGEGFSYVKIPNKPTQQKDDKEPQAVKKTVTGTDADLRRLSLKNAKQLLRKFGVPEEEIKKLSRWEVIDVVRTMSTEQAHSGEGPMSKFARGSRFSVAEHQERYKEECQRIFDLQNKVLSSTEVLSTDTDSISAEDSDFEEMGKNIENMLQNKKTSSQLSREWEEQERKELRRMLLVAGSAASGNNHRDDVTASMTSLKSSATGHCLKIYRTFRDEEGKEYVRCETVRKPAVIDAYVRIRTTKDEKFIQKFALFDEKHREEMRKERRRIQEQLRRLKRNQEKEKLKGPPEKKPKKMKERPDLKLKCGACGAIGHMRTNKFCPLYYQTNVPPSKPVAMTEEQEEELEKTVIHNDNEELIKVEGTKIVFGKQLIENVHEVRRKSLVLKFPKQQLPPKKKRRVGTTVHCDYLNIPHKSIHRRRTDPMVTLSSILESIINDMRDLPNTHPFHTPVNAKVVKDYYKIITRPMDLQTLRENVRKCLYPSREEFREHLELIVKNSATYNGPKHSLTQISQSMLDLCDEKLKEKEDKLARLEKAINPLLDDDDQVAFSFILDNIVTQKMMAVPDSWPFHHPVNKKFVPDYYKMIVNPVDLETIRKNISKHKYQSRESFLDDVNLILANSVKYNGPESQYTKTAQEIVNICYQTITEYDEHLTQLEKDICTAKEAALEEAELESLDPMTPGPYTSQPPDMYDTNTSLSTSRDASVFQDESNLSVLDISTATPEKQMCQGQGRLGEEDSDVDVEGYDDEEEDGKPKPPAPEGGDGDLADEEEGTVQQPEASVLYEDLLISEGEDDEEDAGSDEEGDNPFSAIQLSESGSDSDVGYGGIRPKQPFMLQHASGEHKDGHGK

With `O=C(N[C@@H](C1CC1)C(F)(F)F)c1cc(-c2cnn3cc(-c4ccc(F)cc4)cnc23)cs1`, the fold change (FC) in assay [1] was determined as 0.64; in assay [2], 0.27; in [3] it was 0.07. In assay [4], the inhibition (in general, the share of the control response that was lost under treatment) stood at 47%.
With `CNC(=O)c1ccccc1Oc1nc(Nc2cc(OC)c(OC)c(OC)c2)ncc1Br`, the inhibition in [5] was 4%; in assay [6], 2%; in assay [8], 53%. Moreover, the fold change (FC) in assay [7] was 0.43.
In the case of `CC(C)[C@H](NC(=O)c1cc(-c2cnn3cc(-c4ccc(OCCN5CCCCC5)cc4)cnc23)cs1)C(F)(F)F`, the figures for the fold change (FC) in assay [9], in [11] and in assay [12] were 0.13, 0 and 0.66, respectively. For the same compound, the inhibition in [10] and in assay [13] was 2% each time.

(Values after ChEMBL document CHEMBL5653631, “A Potent and Selective ULK1 Inhibitor Suppresses Autophagy and Sensitizes Cancer Cells to Nutrient Stress” (iScience, 2018).)
